From ChEMBL document CHEMBL1165965, “Synthesis and structure-activity relationships of 1,2,3,4-tetrahydropyrido[2,3-b]pyrazines as potent and selective inhibitors of the anaplastic lymphoma kinase” (Bioorg Med Chem, 2010)

Assays:
[1] = target: Phosphatidylinositol 4,5-bisphosphate 3-kinase catalytic subunit gamma isoform (Homo sapiens) (UniProt P48736); assay: Inhibition of PIK3CG at 1 uM
[2] = target: T1, Mitogen-activated protein kinase kinase kinase kinase 3 (Homo sapiens) (UniProt Q8IVH8); assay: Inhibition of MAP4K3 at 1 uM
T1 sequence (whole entry): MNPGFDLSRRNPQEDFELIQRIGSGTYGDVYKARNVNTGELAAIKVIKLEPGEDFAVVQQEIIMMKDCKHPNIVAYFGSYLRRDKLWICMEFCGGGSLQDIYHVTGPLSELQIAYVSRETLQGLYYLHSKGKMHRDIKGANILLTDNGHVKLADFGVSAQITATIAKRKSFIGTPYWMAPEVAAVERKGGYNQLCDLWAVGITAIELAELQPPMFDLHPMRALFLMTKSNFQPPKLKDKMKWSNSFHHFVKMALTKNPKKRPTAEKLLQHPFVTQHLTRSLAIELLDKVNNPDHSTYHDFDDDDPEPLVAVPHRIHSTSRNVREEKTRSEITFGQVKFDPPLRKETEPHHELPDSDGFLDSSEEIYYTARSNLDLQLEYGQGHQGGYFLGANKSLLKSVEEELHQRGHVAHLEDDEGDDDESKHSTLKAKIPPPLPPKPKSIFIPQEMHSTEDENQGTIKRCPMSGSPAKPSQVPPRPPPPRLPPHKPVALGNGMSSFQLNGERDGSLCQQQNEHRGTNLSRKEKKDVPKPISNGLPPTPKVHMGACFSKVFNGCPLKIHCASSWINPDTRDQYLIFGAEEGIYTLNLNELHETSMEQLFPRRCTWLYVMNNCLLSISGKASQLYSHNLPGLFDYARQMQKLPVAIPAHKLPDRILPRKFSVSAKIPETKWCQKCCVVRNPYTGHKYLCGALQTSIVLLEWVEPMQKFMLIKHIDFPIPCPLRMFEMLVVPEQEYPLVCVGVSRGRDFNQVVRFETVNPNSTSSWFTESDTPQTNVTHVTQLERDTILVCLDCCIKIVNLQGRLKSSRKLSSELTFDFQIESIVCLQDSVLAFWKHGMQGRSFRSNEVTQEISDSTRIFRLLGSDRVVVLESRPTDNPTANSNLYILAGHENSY
In short: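 Single-concentration screen on the Ambit KINOMEscan platform, run against a panel of 250–400 kinases. Per-kinase inhibition was also summarized as S(90), the fraction of kinases inhibited by more than 90%.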

[3] = tested on: Serine/threonine-protein kinase B-raf (Homo sapiens), P15056 [V600E]; assay: Inhibition of BRAF V600E mutant at 1 uM
Serine/threonine-protein kinase B-raf (Homo sapiens), P15056 [V600E], sequence (P15056 whole entry V600E): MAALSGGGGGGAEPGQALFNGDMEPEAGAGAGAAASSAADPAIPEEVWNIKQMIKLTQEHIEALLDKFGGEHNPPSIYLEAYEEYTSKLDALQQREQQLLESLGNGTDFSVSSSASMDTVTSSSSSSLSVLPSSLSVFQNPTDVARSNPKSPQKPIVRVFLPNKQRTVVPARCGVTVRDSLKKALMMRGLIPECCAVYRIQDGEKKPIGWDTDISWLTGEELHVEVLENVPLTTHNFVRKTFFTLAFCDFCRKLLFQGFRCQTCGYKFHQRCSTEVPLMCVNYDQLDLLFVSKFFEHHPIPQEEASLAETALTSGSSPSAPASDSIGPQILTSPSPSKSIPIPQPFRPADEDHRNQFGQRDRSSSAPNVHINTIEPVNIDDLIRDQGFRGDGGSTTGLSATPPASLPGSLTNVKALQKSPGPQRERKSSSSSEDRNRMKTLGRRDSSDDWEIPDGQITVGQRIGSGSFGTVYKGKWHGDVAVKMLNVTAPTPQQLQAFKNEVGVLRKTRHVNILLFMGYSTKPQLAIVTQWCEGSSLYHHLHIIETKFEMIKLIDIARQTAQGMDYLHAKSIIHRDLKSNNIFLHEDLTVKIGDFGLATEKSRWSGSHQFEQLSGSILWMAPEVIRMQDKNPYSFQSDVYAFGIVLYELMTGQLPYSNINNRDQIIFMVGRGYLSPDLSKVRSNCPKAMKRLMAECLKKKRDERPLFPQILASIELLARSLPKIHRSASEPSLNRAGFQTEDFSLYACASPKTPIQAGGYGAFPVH
In short: (§1)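 Ambit KINOMEscan screen at a single concentration across a 250–400 kinase panel, recorded as percent inhibition. Selectivity was expressed as S(90), the fraction of kinases inhibited >90%.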

[4] = target: Epidermal growth factor receptor (Homo sapiens) (UniProt P04626+P00533+Q15303+P21860); assay: Inhibition of EGFR L747-E749del, A750P mutant at 1 uM; type: protein assay
In short: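 Single-concentration screen using Ambit Bioscience KINOMEscan technology across a panel of 250–400 kinases. Per-kinase inhibition from this screen was summarized as S(90), the fraction of kinases inhibited by more than 90%.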

[5] = target: T2, Aurora kinase C (Homo sapiens) (UniProt Q9UQB9); assay: Inhibition of AURKC at 1 uM; in short: as §1
T2 sequence (whole entry): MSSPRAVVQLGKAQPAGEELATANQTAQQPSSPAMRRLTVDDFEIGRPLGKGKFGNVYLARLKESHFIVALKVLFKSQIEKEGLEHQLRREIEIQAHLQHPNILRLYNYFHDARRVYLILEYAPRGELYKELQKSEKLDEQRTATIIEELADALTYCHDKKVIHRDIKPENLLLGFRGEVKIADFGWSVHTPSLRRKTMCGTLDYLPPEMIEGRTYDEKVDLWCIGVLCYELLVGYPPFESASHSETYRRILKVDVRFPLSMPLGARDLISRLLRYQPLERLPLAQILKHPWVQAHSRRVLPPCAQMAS

[6] = target: T3, Serine/threonine-protein kinase ULK2 (Homo sapiens) (UniProt Q8IYT8); assay: Inhibition of ULK2 at 1 uM
T3 sequence (whole entry): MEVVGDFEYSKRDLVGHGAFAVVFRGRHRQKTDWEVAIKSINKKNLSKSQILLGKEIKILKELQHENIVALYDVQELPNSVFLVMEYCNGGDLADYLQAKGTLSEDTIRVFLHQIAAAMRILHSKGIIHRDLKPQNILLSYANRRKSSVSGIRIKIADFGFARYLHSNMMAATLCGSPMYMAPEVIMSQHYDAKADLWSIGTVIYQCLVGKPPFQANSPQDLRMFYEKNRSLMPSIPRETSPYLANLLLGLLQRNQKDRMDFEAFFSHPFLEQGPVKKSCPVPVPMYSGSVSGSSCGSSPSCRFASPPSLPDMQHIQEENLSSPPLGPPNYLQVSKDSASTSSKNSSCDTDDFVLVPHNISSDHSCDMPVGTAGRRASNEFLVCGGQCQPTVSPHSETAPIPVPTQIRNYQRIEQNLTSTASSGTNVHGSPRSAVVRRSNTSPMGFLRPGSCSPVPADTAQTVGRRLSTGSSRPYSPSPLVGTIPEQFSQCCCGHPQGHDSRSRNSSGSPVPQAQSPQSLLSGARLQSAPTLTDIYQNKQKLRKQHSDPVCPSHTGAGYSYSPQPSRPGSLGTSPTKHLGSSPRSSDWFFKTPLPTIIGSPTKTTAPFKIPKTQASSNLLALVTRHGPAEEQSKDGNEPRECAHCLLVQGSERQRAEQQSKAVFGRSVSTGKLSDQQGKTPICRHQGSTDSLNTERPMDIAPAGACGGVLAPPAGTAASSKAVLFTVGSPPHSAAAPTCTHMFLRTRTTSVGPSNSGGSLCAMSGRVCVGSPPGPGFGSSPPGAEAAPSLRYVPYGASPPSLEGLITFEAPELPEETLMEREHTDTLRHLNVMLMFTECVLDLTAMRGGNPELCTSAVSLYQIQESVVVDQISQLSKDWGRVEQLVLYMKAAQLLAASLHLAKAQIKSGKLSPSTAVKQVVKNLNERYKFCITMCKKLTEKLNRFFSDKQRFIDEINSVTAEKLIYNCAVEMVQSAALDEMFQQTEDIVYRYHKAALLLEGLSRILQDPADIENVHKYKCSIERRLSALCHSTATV

[7] = target: Wee1-like protein kinase (Homo sapiens) (UniProt P30291); assay: Inhibition of WEE1 at 1 uM
Wee1-like protein kinase (Homo sapiens), sequence (P30291 whole entry, looked up): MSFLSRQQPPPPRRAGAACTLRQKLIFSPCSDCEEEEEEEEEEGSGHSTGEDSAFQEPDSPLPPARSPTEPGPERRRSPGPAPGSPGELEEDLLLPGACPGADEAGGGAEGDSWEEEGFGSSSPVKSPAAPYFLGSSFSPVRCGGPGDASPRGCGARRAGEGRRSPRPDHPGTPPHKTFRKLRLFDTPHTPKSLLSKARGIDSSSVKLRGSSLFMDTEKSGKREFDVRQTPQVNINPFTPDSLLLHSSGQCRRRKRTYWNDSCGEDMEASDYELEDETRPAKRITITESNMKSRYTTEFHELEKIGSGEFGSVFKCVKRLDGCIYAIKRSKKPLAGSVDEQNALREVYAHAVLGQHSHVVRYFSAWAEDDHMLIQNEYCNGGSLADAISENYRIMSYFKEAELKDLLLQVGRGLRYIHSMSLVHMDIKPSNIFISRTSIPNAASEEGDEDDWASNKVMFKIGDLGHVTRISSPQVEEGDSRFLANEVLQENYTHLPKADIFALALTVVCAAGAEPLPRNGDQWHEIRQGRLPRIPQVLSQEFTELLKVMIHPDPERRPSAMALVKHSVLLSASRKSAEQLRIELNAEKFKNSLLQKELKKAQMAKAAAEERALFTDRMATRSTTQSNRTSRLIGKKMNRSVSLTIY

Phosphatidylinositol 4,5-bisphosphate 3-kinase catalytic subunit gamma isoform (Homo sapiens), sequence (P48736 whole entry, looked up, canonical isoform): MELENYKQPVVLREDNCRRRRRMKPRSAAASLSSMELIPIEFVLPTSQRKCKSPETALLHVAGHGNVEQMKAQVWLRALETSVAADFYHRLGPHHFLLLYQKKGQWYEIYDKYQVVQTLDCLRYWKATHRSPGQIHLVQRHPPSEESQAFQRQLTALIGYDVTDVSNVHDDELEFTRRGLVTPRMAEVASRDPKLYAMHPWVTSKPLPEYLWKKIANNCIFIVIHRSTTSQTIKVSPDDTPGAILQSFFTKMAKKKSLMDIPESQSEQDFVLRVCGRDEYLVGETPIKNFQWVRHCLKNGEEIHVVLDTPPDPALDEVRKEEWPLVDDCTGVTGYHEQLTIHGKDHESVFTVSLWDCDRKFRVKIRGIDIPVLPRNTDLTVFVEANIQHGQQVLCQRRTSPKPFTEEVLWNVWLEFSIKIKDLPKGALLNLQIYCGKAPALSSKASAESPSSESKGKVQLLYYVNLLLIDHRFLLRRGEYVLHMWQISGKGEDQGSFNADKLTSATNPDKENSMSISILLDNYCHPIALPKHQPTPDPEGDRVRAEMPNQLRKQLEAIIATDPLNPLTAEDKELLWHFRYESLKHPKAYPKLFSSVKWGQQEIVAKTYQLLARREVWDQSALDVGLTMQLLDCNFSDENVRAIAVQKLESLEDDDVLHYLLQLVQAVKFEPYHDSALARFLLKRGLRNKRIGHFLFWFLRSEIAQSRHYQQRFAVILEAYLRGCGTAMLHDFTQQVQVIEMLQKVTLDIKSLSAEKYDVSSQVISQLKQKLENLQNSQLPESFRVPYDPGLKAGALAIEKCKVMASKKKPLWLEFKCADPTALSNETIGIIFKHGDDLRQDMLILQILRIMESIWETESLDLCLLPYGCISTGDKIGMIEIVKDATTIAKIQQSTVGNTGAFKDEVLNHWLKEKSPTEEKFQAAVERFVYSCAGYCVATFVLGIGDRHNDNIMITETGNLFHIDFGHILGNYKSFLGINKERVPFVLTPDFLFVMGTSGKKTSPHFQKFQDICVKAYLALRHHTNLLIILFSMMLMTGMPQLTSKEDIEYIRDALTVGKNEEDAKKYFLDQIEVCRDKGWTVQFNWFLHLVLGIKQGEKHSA

inhibition [1] | inhibition [2] | inhibition [3] | inhibition [4] | inhibition [5] | inhibition [6] | inhibition [7] | Compound
< 50% | < 50% | < 50% | < 50% | < 50% | < 50% | < 50% | CN1CCN(c2ccc(-c3cnc4c(c3)N(Cc3cc(Cl)ccc3Cl)CCN4)cn2)CC1
< 50% | < 50% | < 50% | < 50% | < 50% | < 50% | < 50% | CN1CCN(c2ccc(-c3cnc4c(c3)N(Cc3cc(Cl)ccc3C(F)(F)F)CCN4)cn2)CC1
– | < 50% | < 50% | < 50% | 79.5% | – | – | COC1CCN(C(=O)c2ccc(-c3cnc4c(c3)N(Cc3cc(Cl)ccc3C(F)(F)F)CCN4)cc2)CC1
– | < 50% | < 50% | < 50% | < 50% | – | – | O=C(c1ccc(-c2cnc3c(c2)N(Cc2cc(Cl)ccc2C(F)(F)F)CCN3)cc1)N1CCCCC1
< 50% | 70% | < 50% | < 50% | 92% | 78% | < 50% | FC(F)(F)c1ccc(Cl)cc1CN1CCNc2ncc(-c3ccnc(N4CCNCC4)c3)cc21
< 50% | < 50% | < 50% | < 50% | 89% | < 50% | < 50% | CC(=O)N1CCN(c2cc(-c3cnc4c(c3)N(Cc3cc(Cl)ccc3C(F)(F)F)CCN4)ccn2)CC1
– | < 50% | < 50% | < 50% | < 50% | – | – | O=C(O)c1ccc(-c2cnc3c(c2)N(Cc2cc(Cl)ccc2C(F)(F)F)CCN3)cc1
– | < 50% | < 50% | < 50% | 96.9% | – | – | O=C(c1ccc(-c2cnc3c(c2)N(Cc2cc(Cl)ccc2C(F)(F)F)CCN3)cc1)N1CCC(N2CCCC2)CC1
< 50% | 91% | < 50% | < 50% | < 50% | < 50% | < 50% | CN1CCN(c2ccc(-c3cnc4c(c3)N(Cc3c(F)ccc(F)c3Cl)CCN4)cn2)CC1
< 50% | < 50% | < 50% | < 50% | < 50% | < 50% | < 50% | CN1CCN(c2ccc(-c3cnc4c(c3)N(Cc3cc(F)ccc3F)CCN4)cn2)CC1
